From ChEMBL document CHEMBL4680165, “β-Lactams with antiproliferative and antiapoptotic activity in breast and chemoresistant colon cancer cells” (Eur J Med Chem, 2020)
Values belong to the molecule of their own block, whether it stands above or below them. Activity calls are given as the source filed them. No cut-off for these calls is given here.

Legend:
[1] = species: Bos taurus; assay: Inhibition of bovine brain tubulin polymerization at 10 uM measured at 30 sec interval for 30 mins in presence of GTP by turbidimetry-based spectrophotometric method
[2] = Selectivity index, ratio of IC50 for human MCF7 cells to IC50 for human HT-29 cells assessed as reduction in cell viability after 72 hrs by alamar blue assay; format: functional
[3] = molecular target: T1, Tubulin (Homo sapiens) (UniProt P68371+Q9H4B7+P0DPH7+P68366+Q13509+Q71U36+P04350+Q3ZCM7+P07437+P68363+Q9BQE3+Q6PEY2+Q13885+Q9BVA1+Q9BUF5); assay: Binding affinity to tubulin in human MCF7 cells assessed as inhibition of tubulin-EBI adduct formation preincubated for 2 hrs followed by EBI addition and measured after 1.5 hrs by Western blotting analysis; format: cell-based; conditions: time 3.5 hrs
Method in brief: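 MCF-7 cells (5 × 10^4/well) were incubated overnight, then given vehicle (0.1% v/v ethanol) or compound at 10 µM for 2 h. Selected wells then received EBI (100 µM) for 1.5 h. Cells were washed in ice-cold PBS, lysed in Laemmli buffer and run on SDS-PAGE. Blots were probed for β-tubulin and the β-tubulin–EBI adduct, with GAPDH as loading control. Three independent experiments.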

[4] = tested on: MCF7; assay: Antiproliferative activity against human MCF7 cells assessed as reduction in cell viability after 72 hrs by alamar blue assay; format: functional, cell-based; conditions: MCF7, 72 h
Method in brief: (§1)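 Cells seeded at 5 x 10^3/well (MCF-7) or 1 x 10^4/well (HT-29, HEK-293T) and treated after 24 h with serial dilutions (0.001-100 µM) in 1% v/v ethanol vehicle. Alamar Blue 10% v/v added at 72 h, then 3-5 h at 37 °C in the dark; fluorescence ex 530/em 590 nm. Viability relative to vehicle; IC50 from dose-response curves; mean of three experiments in triplicate.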

[5] = tested on: UDP-glucuronosyltransferases (UGTs); assay: Metabolic stability in human liver microsomes assessed as UGT-mediated N-glucuronidation by measuring intrinsic clearance at 3 uM measured up to 45 mins by LC-MS/MS analysis; format: ADME; conditions: microsomes, 0.75 h, 3 µM
Method in brief: (§2)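 Pooled human liver microsomes (0.5 mg/mL protein final) with alamethicin (25 µg/mg) in 0.1 M phosphate pH 7.4, compound 3 µM final (0.25% DMSO), preincubated 37 °C. Reaction started with UDPGA (1 mM final). Sampled at 0, 5, 15, 30, 45 min into methanol, analysed by LC-MS/MS. Minus-UDPGA control run 45 min. Single incubations; t½ and CLint taken from the elimination rate constant.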

[6] = tested on: UDP-glucuronosyltransferases (UGTs); assay: Metabolic stability in human liver microsomes assessed as UGT-mediated N-glucuronidation by measuring half life at 3 uM measured up to 45 mins by LC-MS/MS analysis; format: ADME; conditions: microsomes, 0.75 h, 3 µM; method in brief: as §2
[7] = tested on: HT-29; assay: Antiproliferative activity against human HT-29 cells assessed as reduction in cell viability after 72 hrs by alamar blue assay; format: functional, cell-based; conditions: HT-29, 72 h; method in brief: as §1
[8] = molecular target: T1, Tubulin (Homo sapiens); assay: Induction of microtubule depolymerization in human MCF7 cells at 1 uM after 16 hrs by immunofluorescence staining based confocal microscopic analysis; format: cell-based

SMILES: COc1ccc(/C=C\c2cc(OC)c(OC)c(OC)c2)cc1O [COMBRETASTATIN A4]
inhibition [1]: Active
Ratio IC50 [2]: 0.001
Activity [3]: Active
IC50 [4]: 4 nM
CLH [5]: 645 µL/min/mg
t1/2 [6]: 2.71 min
IC50 [7]: 4160 nM

Activity [8]: Active
SMILES: CC(=O)O[C@H]1C(=O)[C@@]2(C)[C@H]([C@H](OC(=O)c3ccccc3)[C@]3(O)C[C@H](OC(=O)[C@H](O)[C@@H](NC(=O)c4ccccc4)c4ccccc4)C(C)=C1C3(C)C)[C@]1(OC(C)=O)CO[C@@H]1C[C@@H]2O
